Reference: ChEMBL document CHEMBL2346629, “Discovery and characterization of novel allosteric FAK inhibitors” (Eur J Med Chem, 2013)

Columns and labels:
[1] = target: Serine/threonine-protein kinase Nek2 (Homo sapiens) (UniProt P51955); assay: Inhibition of NEK2 (unknown origin) using [gamma-33P]ATP assessed as residual activity at 3 uM
[2] = target: Serine/threonine-protein kinase MRCK beta (Homo sapiens) (UniProt Q9Y5S2); assay: Inhibition of MRCKB (unknown origin) using [gamma-33P]ATP assessed as residual activity at 3 uM
[3] = target: CDK6/cyclin D3 (Homo sapiens) (UniProt P30281+Q00534); assay: Inhibition of CDK6/cyclin D3 (unknown origin) using [gamma-33P]ATP assessed as residual activity at 3 uM; format: protein-complex assay
Procedure, shortened: (§1)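 Radiometric profiling across 288 kinases (261 wild-type, 27 mutant), run as an outsourced service. Inhibition read out as [gamma-33P]ATP incorporation into substrate.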

[4] = system: Tyrosine-protein kinase ABL1 (Homo sapiens), P00519 [Y253F]; assay: Inhibition of ABL1 Y253F mutant (unknown origin) using [gamma-33P]ATP assessed as residual activity at 3 uM; procedure, shortened: as §1
[5] = system: Receptor-type tyrosine-protein kinase FLT3 (Homo sapiens), P36888 [D835Y]; assay: Inhibition of FLT3 D835Y mutant (unknown origin) using [gamma-33P]ATP assessed as residual activity at 3 uM
Procedure, shortened: (§2)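 Radiometric kinase profiling service covering 288 kinases (261 wild-type, 27 mutant). Inhibition was read as incorporation from [γ-³³P]ATP.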

[6] = target: Serine/threonine-protein kinase NLK (Homo sapiens) (UniProt Q9UBE8); assay: Inhibition of NLK (unknown origin) using [gamma-33P]ATP assessed as residual activity at 3 uM
[7] = target: Cyclin-dependent kinase 5/CDK5 activator 1 (Homo sapiens) (UniProt Q00535+Q15078); assay: Inhibition of CDK5/p25 (unknown origin) using [gamma-33P]ATP assessed as residual activity at 3 uM; format: protein-complex assay; procedure, shortened: as §1
[8] = target: Mitogen-activated protein kinase 9 (Homo sapiens) (UniProt P45984); assay: Inhibition of JNK2a2 (unknown origin) using [gamma-33P]ATP assessed as residual activity at 3 uM; procedure, shortened: as §2
[9] = system: Epidermal growth factor receptor (Homo sapiens), P00533 [T790M]; assay: Inhibition of EGFR T790M mutant (unknown origin) using [gamma-33P]ATP assessed as residual activity at 3 uM; format: protein assay
Procedure, shortened: (§3)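 Reaction Biology HotSpot radiometric profiling panel of 288 kinases (261 wild-type, 27 mutant). Kinase activity was read out by incorporation of [γ-33P]ATP.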

[10] = target: Insulin receptor (Homo sapiens) (UniProt P06213); assay: Inhibition of IR (unknown origin) using [gamma-33P]ATP assessed as residual activity at 3 uM; procedure, shortened: as §2
Insulin receptor (Homo sapiens), sequence (P06213 28-758 limits assumed): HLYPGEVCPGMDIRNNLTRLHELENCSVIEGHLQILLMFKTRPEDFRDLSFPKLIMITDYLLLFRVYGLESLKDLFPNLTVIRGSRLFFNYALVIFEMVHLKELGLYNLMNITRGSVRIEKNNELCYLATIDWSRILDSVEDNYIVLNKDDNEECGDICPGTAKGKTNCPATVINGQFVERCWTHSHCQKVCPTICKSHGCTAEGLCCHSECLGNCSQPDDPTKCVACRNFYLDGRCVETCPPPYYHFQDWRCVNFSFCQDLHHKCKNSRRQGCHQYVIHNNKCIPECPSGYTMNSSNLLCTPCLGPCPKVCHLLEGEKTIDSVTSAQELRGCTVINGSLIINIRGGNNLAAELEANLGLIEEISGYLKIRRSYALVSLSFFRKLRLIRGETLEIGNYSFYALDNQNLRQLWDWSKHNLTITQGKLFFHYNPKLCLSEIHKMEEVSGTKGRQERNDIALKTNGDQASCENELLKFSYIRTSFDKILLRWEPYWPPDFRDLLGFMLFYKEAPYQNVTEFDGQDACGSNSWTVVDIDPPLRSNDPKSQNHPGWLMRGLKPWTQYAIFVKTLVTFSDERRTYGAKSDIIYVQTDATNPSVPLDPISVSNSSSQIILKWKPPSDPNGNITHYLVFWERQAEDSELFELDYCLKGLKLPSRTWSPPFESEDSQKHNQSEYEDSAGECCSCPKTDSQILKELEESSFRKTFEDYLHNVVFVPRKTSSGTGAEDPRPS
Insulin receptor (Homo sapiens), sequence (P06213 763-1382 limits assumed): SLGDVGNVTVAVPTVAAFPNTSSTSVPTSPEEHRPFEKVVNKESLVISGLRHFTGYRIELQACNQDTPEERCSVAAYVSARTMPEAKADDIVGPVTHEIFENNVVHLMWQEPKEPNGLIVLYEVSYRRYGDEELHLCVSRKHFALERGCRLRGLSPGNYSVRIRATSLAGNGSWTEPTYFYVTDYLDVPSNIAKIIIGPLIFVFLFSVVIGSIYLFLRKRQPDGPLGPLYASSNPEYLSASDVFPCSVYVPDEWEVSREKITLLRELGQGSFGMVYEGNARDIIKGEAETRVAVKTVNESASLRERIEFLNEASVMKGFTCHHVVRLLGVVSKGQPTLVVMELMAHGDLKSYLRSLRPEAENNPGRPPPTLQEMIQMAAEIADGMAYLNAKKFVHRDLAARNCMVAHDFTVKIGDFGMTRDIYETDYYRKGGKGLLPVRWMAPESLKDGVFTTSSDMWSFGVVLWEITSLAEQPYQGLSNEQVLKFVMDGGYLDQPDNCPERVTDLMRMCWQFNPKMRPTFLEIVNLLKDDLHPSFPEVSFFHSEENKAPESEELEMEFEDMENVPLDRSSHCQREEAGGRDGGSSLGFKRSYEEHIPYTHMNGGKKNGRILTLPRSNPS

[11] = target: Serine/threonine-protein kinase mTOR (Homo sapiens) (UniProt P42345); assay: Inhibition of mTOR (unknown origin) using [gamma-33P]ATP assessed as residual activity at 3 uM
[12] = target: Serine/threonine-protein kinase WNK3 (Homo sapiens) (UniProt Q9BYP7); assay: Inhibition of WNK3 (unknown origin) using [gamma-33P]ATP assessed as residual activity at 3 uM
[13] = target: Mitogen-activated protein kinase 3 (Homo sapiens) (UniProt P27361); assay: Inhibition of ERK1 (unknown origin) using [gamma-33P]ATP assessed as residual activity at 3 uM; procedure, shortened: as §3
[14] = target: Ephrin type-B receptor 3 (Homo sapiens) (UniProt P54753); assay: Inhibition of EPHB3 (unknown origin) using [gamma-33P]ATP assessed as residual activity at 3 uM; procedure, shortened: as §3
[15] = target: Cyclin-dependent kinase 2/cyclin A (Homo sapiens) (UniProt P24941+P20248+P78396); assay: Inhibition of CDK2/cyclinA (unknown origin) using [gamma-33P]ATP assessed as residual activity at 3 uM; format: protein-complex assay; procedure, shortened: as §1
Cyclin-dependent kinase 2/cyclin A (Homo sapiens), sequence (P20248 whole entry, looked up, other chains not shown): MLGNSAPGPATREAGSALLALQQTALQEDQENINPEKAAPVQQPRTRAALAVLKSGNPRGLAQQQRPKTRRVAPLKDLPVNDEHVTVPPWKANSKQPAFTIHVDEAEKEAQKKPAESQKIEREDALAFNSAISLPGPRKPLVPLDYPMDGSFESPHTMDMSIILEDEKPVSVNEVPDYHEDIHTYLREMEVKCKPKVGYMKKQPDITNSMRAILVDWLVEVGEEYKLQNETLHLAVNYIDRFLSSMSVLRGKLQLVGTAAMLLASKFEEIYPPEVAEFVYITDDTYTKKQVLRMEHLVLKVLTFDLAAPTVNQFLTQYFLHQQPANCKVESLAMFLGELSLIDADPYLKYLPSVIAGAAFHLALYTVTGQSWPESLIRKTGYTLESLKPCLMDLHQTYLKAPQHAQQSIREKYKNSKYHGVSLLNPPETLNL
Cyclin-dependent kinase 2/cyclin A (Homo sapiens), sequence (P78396 whole entry, looked up, other chains not shown): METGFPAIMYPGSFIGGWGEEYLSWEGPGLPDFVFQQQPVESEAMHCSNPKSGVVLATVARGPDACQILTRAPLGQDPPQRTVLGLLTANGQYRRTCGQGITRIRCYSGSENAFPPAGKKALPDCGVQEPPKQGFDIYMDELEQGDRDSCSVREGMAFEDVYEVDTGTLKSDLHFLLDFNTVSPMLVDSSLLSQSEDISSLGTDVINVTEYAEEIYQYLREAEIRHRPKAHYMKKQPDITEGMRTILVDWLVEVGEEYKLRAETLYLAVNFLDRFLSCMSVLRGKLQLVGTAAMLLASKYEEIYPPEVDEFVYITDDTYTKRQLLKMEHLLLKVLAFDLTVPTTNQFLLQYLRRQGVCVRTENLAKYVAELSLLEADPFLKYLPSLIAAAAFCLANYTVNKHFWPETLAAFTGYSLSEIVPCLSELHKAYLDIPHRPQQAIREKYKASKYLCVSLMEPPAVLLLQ

[16] = target: Serine/threonine-protein kinase B-raf (Homo sapiens) (UniProt P15056); assay: Inhibition of BRAF (unknown origin) using [gamma-33P]ATP assessed as residual activity at 3 uM; procedure, shortened: as §1
Serine/threonine-protein kinase B-raf (Homo sapiens), sequence (P15056 whole entry): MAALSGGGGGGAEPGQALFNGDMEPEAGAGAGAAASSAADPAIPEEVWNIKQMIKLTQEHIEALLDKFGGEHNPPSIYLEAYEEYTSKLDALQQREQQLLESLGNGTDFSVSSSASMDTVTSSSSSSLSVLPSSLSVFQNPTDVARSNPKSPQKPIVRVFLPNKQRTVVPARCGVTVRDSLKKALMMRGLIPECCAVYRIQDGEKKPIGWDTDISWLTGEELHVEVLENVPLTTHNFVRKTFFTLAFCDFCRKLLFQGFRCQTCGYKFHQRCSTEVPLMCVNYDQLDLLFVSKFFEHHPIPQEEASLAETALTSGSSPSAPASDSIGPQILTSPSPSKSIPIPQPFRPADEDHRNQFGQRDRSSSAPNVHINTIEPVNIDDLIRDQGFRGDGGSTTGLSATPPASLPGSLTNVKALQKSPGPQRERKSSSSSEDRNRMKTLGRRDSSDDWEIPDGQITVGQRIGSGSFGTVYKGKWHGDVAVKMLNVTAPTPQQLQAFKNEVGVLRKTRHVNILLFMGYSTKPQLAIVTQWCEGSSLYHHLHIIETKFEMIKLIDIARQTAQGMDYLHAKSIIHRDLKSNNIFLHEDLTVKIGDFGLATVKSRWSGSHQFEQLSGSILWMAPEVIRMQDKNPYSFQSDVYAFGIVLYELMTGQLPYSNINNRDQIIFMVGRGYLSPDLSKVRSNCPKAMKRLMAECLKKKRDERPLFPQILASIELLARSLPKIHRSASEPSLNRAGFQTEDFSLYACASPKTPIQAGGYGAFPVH

[17] = target: Eukaryotic elongation factor 2 kinase (Homo sapiens) (UniProt O00418); assay: Inhibition of EEF2K (unknown origin) using [gamma-33P]ATP assessed as residual activity at 3 uM; procedure, shortened: as §3
Eukaryotic elongation factor 2 kinase (Homo sapiens), sequence (O00418 whole entry): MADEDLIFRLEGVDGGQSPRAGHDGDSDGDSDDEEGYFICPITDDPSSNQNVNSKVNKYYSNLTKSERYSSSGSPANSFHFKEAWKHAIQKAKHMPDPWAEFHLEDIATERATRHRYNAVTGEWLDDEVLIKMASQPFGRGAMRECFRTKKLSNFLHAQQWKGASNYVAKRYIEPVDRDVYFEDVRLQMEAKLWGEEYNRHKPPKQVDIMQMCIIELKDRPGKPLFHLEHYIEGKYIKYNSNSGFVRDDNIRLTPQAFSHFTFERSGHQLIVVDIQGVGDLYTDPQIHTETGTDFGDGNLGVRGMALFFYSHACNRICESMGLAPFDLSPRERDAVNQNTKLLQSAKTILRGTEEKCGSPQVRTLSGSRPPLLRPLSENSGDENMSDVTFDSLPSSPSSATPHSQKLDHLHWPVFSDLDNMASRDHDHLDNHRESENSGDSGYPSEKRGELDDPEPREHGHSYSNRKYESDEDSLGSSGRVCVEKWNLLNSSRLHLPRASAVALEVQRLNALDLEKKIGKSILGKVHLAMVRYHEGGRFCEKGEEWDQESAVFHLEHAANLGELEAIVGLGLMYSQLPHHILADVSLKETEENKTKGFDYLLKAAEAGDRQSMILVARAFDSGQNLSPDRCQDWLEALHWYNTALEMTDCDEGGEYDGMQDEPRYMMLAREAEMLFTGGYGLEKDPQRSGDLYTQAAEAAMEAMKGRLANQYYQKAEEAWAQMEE

[18] = target: Serine/threonine-protein kinase BRSK2 (Homo sapiens) (UniProt Q8IWQ3); assay: Inhibition of BRSK2 (unknown origin) using [gamma-33P]ATP assessed as residual activity at 3 uM; procedure, shortened: as §1
Serine/threonine-protein kinase BRSK2 (Homo sapiens), sequence (Q8IWQ3 whole entry): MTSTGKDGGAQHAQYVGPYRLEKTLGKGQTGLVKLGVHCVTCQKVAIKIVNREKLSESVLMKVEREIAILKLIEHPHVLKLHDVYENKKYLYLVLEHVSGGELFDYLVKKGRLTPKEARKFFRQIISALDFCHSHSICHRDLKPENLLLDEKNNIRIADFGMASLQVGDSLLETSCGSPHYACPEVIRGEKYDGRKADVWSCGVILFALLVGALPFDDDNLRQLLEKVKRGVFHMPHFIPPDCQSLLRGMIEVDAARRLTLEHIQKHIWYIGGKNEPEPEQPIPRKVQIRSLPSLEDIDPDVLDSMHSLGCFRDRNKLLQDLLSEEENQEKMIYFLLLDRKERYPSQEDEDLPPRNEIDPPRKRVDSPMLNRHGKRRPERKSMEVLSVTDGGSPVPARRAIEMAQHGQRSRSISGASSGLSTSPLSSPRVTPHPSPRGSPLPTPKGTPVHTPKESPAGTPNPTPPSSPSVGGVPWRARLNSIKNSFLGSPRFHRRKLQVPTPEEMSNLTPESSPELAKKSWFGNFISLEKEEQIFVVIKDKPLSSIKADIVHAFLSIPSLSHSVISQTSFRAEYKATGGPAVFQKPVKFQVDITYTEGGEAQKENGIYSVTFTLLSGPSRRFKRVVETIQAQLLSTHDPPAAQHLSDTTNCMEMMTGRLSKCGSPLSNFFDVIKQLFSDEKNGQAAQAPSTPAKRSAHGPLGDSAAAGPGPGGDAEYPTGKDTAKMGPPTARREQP

[19] = target: Ephrin type-A receptor 8 (Homo sapiens) (UniProt P29322); assay: Inhibition of EPHA8 (unknown origin) using [gamma-33P]ATP assessed as residual activity at 3 uM; procedure, shortened: as §3
[20] = target: Serine/threonine-protein kinase SIK2 (Homo sapiens) (UniProt Q9H0K1); assay: Inhibition of SIK2 (unknown origin) using [gamma-33P]ATP assessed as residual activity at 3 uM
[21] = target: Homeodomain-interacting protein kinase 3 (Homo sapiens) (UniProt Q9H422); assay: Inhibition of HIPK3 (unknown origin) using [gamma-33P]ATP assessed as residual activity at 3 uM; procedure, shortened: as §2
[22] = target: Protein kinase C delta type (Homo sapiens) (UniProt Q05655); assay: Inhibition of PKCd (unknown origin) using [gamma-33P]ATP assessed as residual activity at 3 uM
[23] = system: Fibroblast growth factor receptor 2 (Homo sapiens), P21802 [N549H]; assay: Inhibition of FGFR2 N549H mutant (unknown origin) using [gamma-33P]ATP assessed as residual activity at 3 uM; procedure, shortened: as §3
[24] = target: Tyrosine-protein kinase BTK (Homo sapiens) (UniProt Q06187); assay: Inhibition of BTK (unknown origin) using [gamma-33P]ATP assessed as residual activity at 3 uM; procedure, shortened: as §1
[25] = target: Ephrin type-A receptor 1 (Homo sapiens) (UniProt P21709); assay: Inhibition of EPHA1 (unknown origin) using [gamma-33P]ATP assessed as residual activity at 3 uM; procedure, shortened: as §3
[26] = target: Serine/threonine-protein kinase Chk2 (Homo sapiens, UniProt O96017); assay: Inhibition of CHK2 (unknown origin) using [gamma-33P]ATP assessed as residual activity at 3 uM
[27] = target: Protein kinase C zeta type (Homo sapiens) (UniProt Q05513); assay: Inhibition of PKCzeta (unknown origin) using [gamma-33P]ATP assessed as residual activity at 3 uM
[28] = target: Casein kinase I isoform epsilon (Homo sapiens) (UniProt P49674); assay: Inhibition of CK1epsilon (unknown origin) using [gamma-33P]ATP assessed as residual activity at 3 uM; procedure, shortened: as §3
[29] = target: Myotonin-protein kinase (Homo sapiens) (UniProt Q09013); assay: Inhibition of DMPK (unknown origin) using [gamma-33P]ATP assessed as residual activity at 3 uM; procedure, shortened: as §3
[30] = target: Receptor-type tyrosine-protein kinase FLT3 (Homo sapiens) (UniProt P36888); assay: Inhibition of FLT3 (unknown origin) using [gamma-33P]ATP assessed as residual activity at 3 uM; procedure, shortened: as §2
[31] = target: Serine/threonine-protein kinase WNK2 (Homo sapiens) (UniProt Q9Y3S1); assay: Inhibition of WNK2 (unknown origin) using [gamma-33P]ATP assessed as residual activity at 3 uM
[32] = target: Tyrosine-protein kinase Lyn (Homo sapiens) (UniProt P07948); assay: Inhibition of LYN (unknown origin) using [gamma-33P]ATP assessed as residual activity at 3 uM; procedure, shortened: as §2
Tyrosine-protein kinase Lyn (Homo sapiens), sequence (P07948 2-512 limits assumed): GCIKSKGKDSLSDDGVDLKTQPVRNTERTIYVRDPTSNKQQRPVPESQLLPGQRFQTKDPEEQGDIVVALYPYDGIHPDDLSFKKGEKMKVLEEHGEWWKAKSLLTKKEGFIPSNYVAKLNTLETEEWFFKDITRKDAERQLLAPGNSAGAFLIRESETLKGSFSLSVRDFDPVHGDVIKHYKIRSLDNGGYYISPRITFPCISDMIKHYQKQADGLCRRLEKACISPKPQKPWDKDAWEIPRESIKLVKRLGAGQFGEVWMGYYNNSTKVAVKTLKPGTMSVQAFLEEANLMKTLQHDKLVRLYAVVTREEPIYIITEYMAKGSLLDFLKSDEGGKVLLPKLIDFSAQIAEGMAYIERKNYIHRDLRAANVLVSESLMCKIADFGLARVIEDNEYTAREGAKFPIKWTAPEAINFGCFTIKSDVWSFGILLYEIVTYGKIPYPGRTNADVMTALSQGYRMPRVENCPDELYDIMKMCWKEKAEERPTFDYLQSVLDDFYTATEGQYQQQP

`CCc1ccc(-c2ccc3c(c2)-c2[nH]ncc2S(=O)(=O)N3C)cc1` was tested, and the Activity [1] was 96%, the Activity [2] was 101% and the Activity [3] was 102%. It also gave an Activity [4] of 68%, an Activity [5] of 52% and an Activity [6] of 95%. It also gave an Activity [7] of 90%, an Activity [8] of 98% and an Activity [9] of 109%. It also gave an Activity [10] of 94%, an Activity [11] of 100% and an Activity [12] of 106%. For the same compound, the Activity [13] was 91%, the Activity [14] was 95% and the Activity [15] was 96%. It also gave an Activity [16] of 98%, an Activity [17] of 104% and an Activity [18] of 93%. The Activity [19] was 95%, the Activity [20] was 103% and the Activity [21] was 104%. For the same compound, the Activity [22] was 91%, the Activity [23] was 102% and the Activity [24] was 95%. The Activity [25] was 95%, the Activity [26] was 50% and the Activity [27] was 98%. The Activity [28] was 96%, the Activity [29] was 103% and the Activity [30] was 53%. For the same compound, the Activity [31] was 97% and the Activity [32] was 78%.
